Test results taken from ChEMBL document CHEMBL1255260, “Population pharmacokinetics of piperaquine after two different treatment regimens with dihydroartemisinin-piperaquine in patients with Plasmodium falciparum malaria in Thailand” (Antimicrob Agents Chemother, 2008).

Key:
[1] = AUC (0 to 60 days) in human adult with uncomplicated malaria at 31 mg/kg, perorally; assay type: ADME, organism-based; parameters: time < 1440 hr, dose 31 mg/kg, route oral; settings: plasma, po
Procedure, shortened: (§1)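 Oral dihydroartemisinin-piperaquine, supervised, with no food restriction, in patients aged 3–55 y. The total dose of 55 mg/kg piperaquine phosphate was given as four doses (0, 8, 24, 48 h) or three doses (0, 24, 48 h). Sparse plasma sampling ran to day 63, measured by SPE-LC-UV (LLOQ 5 or 2.5 ng/ml). AUCs came from individual NONMEM two-compartment estimates. Children were ≤12 y and <30 kg.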

[2] = Apparent oral clearance in high-fat fed healthy human at 4.2 mg/kg, po after 42 days; assay type: ADME, organism-based; parameters: dose 4.2 mg/kg, route oral; settings: in vivo
[3] = Apparent oral clearance in human with uncomplicated malaria at 31 mg/kg, perorally after 63 days; assay type: ADME, organism-based; parameters: dose 31 mg/kg, route oral; settings: in vivo
Procedure, shortened: (§2)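 Population PK in 98 uncomplicated falciparum patients given dihydroartemisinin-piperaquine orally (55 mg/kg piperaquine phosphate total, 3- or 4-dose regimen). Patients gave a pretreatment sample, 2–4 early-window samples and one sample on days 7–63. Plasma piperaquine was measured by SPE-LC-UV. Log concentrations were fitted by NONMEM (FO/FOCE) to a two-compartment first-order absorption model with regimen as covariate.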

[4] = Terminal half-life in healthy human at 25 mg/kg, po after 29 days; assay type: ADME, organism-based; parameters: dose 25 mg/kg, route oral; settings: in vivo
[5] = Apparent volume of distribution with respect to bioavailability in human with uncomplicated malaria at 31 mg/kg, perorally; assay type: ADME, organism-based; settings: in vivo, po, read-out: Vc/F; procedure, shortened: as §2
[6] = Terminal half-life in human with uncomplicated malaria at 32 mg/kg, perorally after 35 days; assay type: ADME, organism-based; parameters: dose 32 mg/kg, route oral; settings: in vivo, po
[7] = Terminal half-life in high-fat fed healthy human at 4.2 mg/kg, po after 42 days; assay type: ADME, organism-based; parameters: dose 4.2 mg/kg, route oral; settings: in vivo
[8] = Terminal half-life in human with uncomplicated malaria at 31 mg/kg, perorally after 63 days; assay type: ADME, organism-based; parameters: dose 31 mg/kg, route oral; settings: in vivo, po; procedure, shortened: as §2
[9] = Apparent oral clearance in human with uncomplicated malaria at 31 mg/kg, perorally; assay type: ADME, organism-based; parameters: dose 31 mg/kg, route oral; settings: in vivo; procedure, shortened: as §2
[10] = Apparent steady-state volume of distribution with respect to bioavailability in human with uncomplicated malaria at 31 mg/kg, perorally; assay type: ADME, organism-based; settings: in vivo, po, read-out: Vss/F; procedure, shortened: as §2
[11] = Apparent oral clearance in human with uncomplicated malaria at 35 mg/kg, perorally after 35 days; assay type: ADME, organism-based; parameters: dose 35 mg/kg, route oral; settings: in vivo
[12] = Terminal elimination half-life in human with uncomplicated malaria at 31 mg/kg, perorally; settings: in vivo, po
Homo sapiens [13] = assay: Apparent intercompartmental clearance with respect to bioavailability in human with uncomplicated malaria at 31 mg/kg, perorally; assay type: ADME, organism-based; settings: in vivo, po; procedure, shortened: as §2
[14] = Apparent steady-state volume of distribution with respect to bioavailability in healthy human at 4.2 mg/kg, po after 42 days; assay type: ADME, organism-based; settings: in vivo, read-out: Vss/F
[15] = AUC (3 to 20 days) in uncomplicated malaria patient at 31 mg/kg, perorally four-dose treatment regimen; assay type: ADME, organism-based; parameters: dose 31 mg/kg, route oral; settings: human, plasma, po; procedure, shortened: as §1
[16] = Apparent oral clearance in human with uncomplicated malaria at 32 mg/kg, perorally after 35 days; assay type: ADME, organism-based; parameters: dose 32 mg/kg, route oral; settings: in vivo
[17] = Apparent oral clearance in healthy human at 4.2 mg/kg, po after 42 days; assay type: ADME, organism-based; parameters: dose 4.2 mg/kg, route oral; settings: in vivo
[18] = Plasma concentration in human with uncomplicated malaria at 31 mg/kg, perorally at day 28; assay type: ADME, organism-based; parameters: dose 31 mg/kg, route oral; settings: po
Procedure, shortened: (§3)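 Plasma piperaquine concentrations were simulated from the final NONMEM population model (500 simulations at each sampling time up to day 63). This followed oral dihydroartemisinin-piperaquine at a 55 mg/kg piperaquine phosphate total, given once daily at 0, 24 and 48 h or as four doses at 0, 8, 24 and 48 h.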

[19] = Apparent steady-state volume of distribution with respect to bioavailability in high-fat fed healthy human at 4.2 mg/kg, po after 42 days; assay type: ADME, organism-based; settings: in vivo, read-out: Vss/F
[20] = AUC (0 to 63 days) in uncomplicated malaria patient at 31 mg/kg, perorally four-dose treatment regimen; assay type: ADME, organism-based; parameters: time < 1512 hr, dose 31 mg/kg, route oral; settings: human, plasma, po; procedure, shortened: as §1
Homo sapiens [21] = assay: Apparent peripheral volume of distribution with respect to bioavailability in human with uncomplicated malaria at 31 mg/kg, perorally; assay type: ADME, organism-based; settings: in vivo, po; procedure, shortened: as §2
[22] = AUC (3 to 20 days) in uncomplicated malaria patient at 31 mg/kg, perorally once daily for 3 days; assay type: ADME, organism-based; parameters: dose 31 mg/kg, route oral; settings: human, plasma, po; procedure, shortened: as §1
[23] = Apparent steady-state volume of distribution with respect to bioavailability in human with uncomplicated malaria at 32 mg/kg, perorally after 35 days; assay type: ADME, organism-based; settings: in vivo, po, read-out: Vss/F
[24] = Terminal half-life in human with uncomplicated malaria at 31 mg/kg, perorally; assay type: ADME, organism-based; parameters: dose 31 mg/kg, route oral; settings: in vivo, po; procedure, shortened: as §2
[25] = AUC (3 to 20 days) in human adult with uncomplicated malaria at 31 mg/kg, perorally; assay type: ADME, organism-based; parameters: dose 31 mg/kg, route oral; settings: plasma, po; procedure, shortened: as §1
[26] = Apparent oral clearance in healthy human at 25 mg/kg, po after 29 days; assay type: ADME, organism-based; parameters: dose 25 mg/kg, route oral; settings: in vivo
[27] = AUC (0 to 63 days) in human with uncomplicated malaria at 31 mg/kg, perorally once daily for 3 days; assay type: ADME, organism-based; parameters: time < 1512 hr, dose 31 mg/kg, route oral; settings: plasma, po; procedure, shortened: as §1
[28] = AUC (3 to 20 days) in children with uncomplicated malaria at 31 mg/kg, perorally; assay type: ADME, organism-based; parameters: dose 31 mg/kg, route oral; settings: human, plasma, po; procedure, shortened: as §1
[29] = Plasma concentration in human with uncomplicated malaria at 31 mg/kg, perorally four-dose treatment regimen measured at day 20; assay type: ADME, organism-based; parameters: dose 31 mg/kg, route oral; settings: po, read-out: MIC; procedure, shortened: as §3
[30] = Terminal half-life in human with uncomplicated malaria at 35 mg/kg, perorally after 35 days; assay type: ADME, organism-based; parameters: dose 35 mg/kg, route oral; settings: in vivo, po
[31] = AUC (0 to 60 days) in children with uncomplicated malaria at 31 mg/kg, perorally; assay type: ADME, organism-based; parameters: time < 1440 hr, dose 31 mg/kg, route oral; settings: human, plasma, po; procedure, shortened: as §1
[32] = Apparent steady-state volume of distribution with respect to bioavailability in human with uncomplicated malaria at 31 mg/kg, perorally after 63 days; assay type: ADME, organism-based; settings: in vivo, po, read-out: Vss/F; procedure, shortened: as §2
[33] = Terminal half-life in healthy human at 4.2 mg/kg, po after 42 days; assay type: ADME, organism-based; parameters: dose 4.2 mg/kg, route oral; settings: in vivo
[34] = Plasma concentration in human with uncomplicated malaria at 31 mg/kg, perorally once daily for 3 days measured at day 20; assay type: ADME, organism-based; parameters: dose 31 mg/kg, route oral; settings: po, read-out: MIC; procedure, shortened: as §3

For `Clc1ccc2c(N3CCN(CCCN4CCN(c5ccnc6cc(Cl)ccc56)CC4)CC3)ccnc2c1` [PIPERAQUINE], the AUC(0-t) at 1440 h [1] was 19400 ng·h/mL, the CL/F [2] was 10 mL/min/kg and the CL/F [3] was 23.3 mL/min/kg. The half-life [4] was 12 days, the Vd/F [5] was 8660 L and the half-life [6] was 23 days. The half-life [7] was 21 days, the half-life [8] was 28 days and the CL/F [9] was 1100 mL/min. It also gave a Vd/F [10] of 38100 L, a CL/F [11] of 30.8 mL/min/kg and a half-life [12] of 27.8 days. For the same molecule, the CL/F (Homo sapiens [13]) was 131 L/h, the Vd/F [14] was 716 L/kg and the AUC(0-t) [15] was 9070 ng·h/mL. It also gave a CL/F [16] of 15 mL/min/kg, a CL/F [17] of 19 mL/min/kg and a concentration at 28 day [18] of less than 10 ng/mL. The Vd/F [19] was 365 L/kg, the AUC(0-t) at 1512 h [20] was 20700 ng·h/mL and the Vp/F (Homo sapiens [21]) was 24000 L. For the same molecule, the AUC [22] was 8650 ng·h/mL, the Vd/F [23] was 574 L/kg and the half-life [24] was 28 days. For the same molecule, the AUC(0-t) [25] was 8650 ng·h/mL, the CL/F [26] was 16.7 mL/min/kg and the AUC at 1512 h [27] was 19400 ng·h/mL. The AUC(0-t) [28] was 7580 ng·h/mL, the concentration at 20 day [29] was 13 ng/mL and the half-life [30] was 14 days. For the same molecule, the AUC(0-t) at 1440 h [31] was 25900 ng·h/mL, the Vd/F [32] was 874 L/kg and the half-life [33] was 20 days. For the same molecule, the concentration at 72 h [34] was 12 ng/mL.
